Measurements: ChEMBL document CHEMBL1772978, “Exploration of the activity of 7-pyrrolidino-8-methoxyisothiazoloquinolones against methicillin-resistant Staphylococcus aureus (MRSA)” (J Med Chem, 2011)
Converted amounts (≈) assume the structure as drawn.

What was measured:
Staphylococcus aureus [1] = assay: Antibacterial activity against methicillin-sensitive Staphylococcus aureus ATCC 29213 after 24 hrs by microdilution method; format: functional; conditions: ATCC 29213, 24 h
Method in brief: (§1)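 MIC taken as the lowest concentration with no visible bacterial growth after 18-24 h at 37 °C, given in μg/mL; modal value of multiple experiments.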

[2] = Cytotoxicity against human Hep2 cells after 72 hrs by alamar blue assay; format: cell-based; conditions: HEp-2 cells
Staphylococcus aureus [3] = assay: Antibacterial activity against methicillin- and quinolone-resistant Staphylococcus aureus ATCC700699 after 24 hrs by microdilution method; format: functional; conditions: ATCC700699, 24 h
Method in brief: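 Broth microdilution; MIC read as the lowest compound concentration that prevents visible bacterial growth after incubation at 37 °C for 18–24 h, and expressed in μg/mL.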

Escherichia coli = assay: Antibacterial activity against Escherichia coli ATCC25922 after 24 hrs by microdilution method; format: functional; conditions: ATCC25922, 24 h; method in brief: as §1

Row | Compound | MIC (Staphylococcus aureus [1]) [µg/mL] | CC50 at 72 h [2] [µM] | MIC (Staphylococcus aureus [3]) [µg/mL] | MIC (Escherichia coli) [µg/mL]
1 | CNC(C)[C@@H]1CCN(c2c(F)cc3c(=O)c4c(=O)[nH]sc4n(C4CC4)c3c2OC)C1 (mixture of isomers) | 0.008 | 42 | 0.25 | 0.03
2 | COc1c(N2CC[C@@H](CN)C2)c(F)cc2c(=O)c3c(=O)[nH]sc3n(C3CC3)c12 | 0.008 (≈ 0.0198 µM) | 11 | 0.25 (≈ 0.618 µM) | 0.004 (≈ 0.00989 µM)
3 | COc1c(N2CC[C@@H](C(N)c3ccccn3)C2)c(F)cc2c(=O)c3c(=O)[nH]sc3n(C3CC3)c12 (mixture of isomers) | 0.008 | 1 | 0.13 | 0.06
4 | COc1c(N2CC[C@@H](C(C)NCC(F)(F)F)C2)c(F)cc2c(=O)c3c(=O)[nH]sc3n(C3CC3)c12 (mixture of isomers) | 0.13 | 41 | 4 | –
5 | COc1c(N2CC[C@H](N)C2)c(F)cc2c(=O)c3c(=O)[nH]sc3n(C3CC3)c12 | 0.008 (≈ 0.0205 µM) | 19 | 0.5 (≈ 1.28 µM) | 0.008 (≈ 0.0205 µM)
6 | COc1c(N2CC[C@H](C(C)N)C2)c(F)cc2c(=O)c3c(=O)[nH]sc3n(C3CC3)c12 (mixture of isomers) | 0.03 | – | 1 | 0.06
7 | CNC(C)[C@H]1CCN(c2c(F)cc3c(=O)c4c(=O)[nH]sc4n(C4CC4)c3c2OC)C1 (mixture of isomers) | 0.06 | > 100 | 2 | 0.13
8 | CN[C@H]1CCN(c2c(F)cc3c(=O)c4c(=O)[nH]sc4n(C4CC4)c3c2OC)C1 | 0.03 (≈ 0.0742 µM) | 41 | 2 (≈ 4.94 µM) | 0.06 (≈ 0.148 µM)
9 | COc1c(N2CC[C@@H](C(C)NCC3CC3)C2)c(F)cc2c(=O)c3c(=O)[nH]sc3n(C3CC3)c12 (mixture of isomers) | 0.03 | 43 | 0.5 | 0.25
10 | COc1c(N2CC[C@@H]([C@H](C)N(C)C)C2)c(F)cc2c(=O)c3c(=O)[nH]sc3n(C3CC3)c12 | 0.008 (≈ 0.0179 µM) | 39 | 0.5 (≈ 1.12 µM) | 0.06 (≈ 0.134 µM)
11 | COc1c(N2CC[C@H](CN)C2)c(F)cc2c(=O)c3c(=O)[nH]sc3n(C3CC3)c12 | 0.008 (≈ 0.0198 µM) | 11 | 0.25 (≈ 0.618 µM) | 0.03 (≈ 0.0742 µM)
12 | COc1c(N2CC[C@@H](CN(C)C)C2)c(F)cc2c(=O)c3c(=O)[nH]sc3n(C3CC3)c12 | 0.06 (≈ 0.139 µM) | > 100 | 4 (≈ 9.25 µM) | 0.13 (≈ 0.301 µM)
13 | COc1c(N2CC[C@@H](C(C)N(C)C)C2)c(F)cc2c(=O)c3c(=O)[nH]sc3n(C3CC3)c12 (mixture of isomers) | 0.03 | 40 | 1 | 0.06
14 | COc1c(N2CC[C@@H](N)C2)c(F)cc2c(=O)c3c(=O)[nH]sc3n(C3CC3)c12 | 0.03 (≈ 0.0768 µM) | 25 | 2 (≈ 5.12 µM) | 0.008 (≈ 0.0205 µM)
15 | COc1c(N2CCNCC2)c(F)cc2c(=O)c3c(=O)[nH]sc3n(C3CC3)c12 | 0.06 (≈ 0.154 µM) | 27 | 4 (≈ 10.2 µM) | 0.03 (≈ 0.0768 µM)
16 | COc1c(N2CCC(C(C)(C)NC3CC3)C2)c(F)cc2c(=O)c3c(=O)[nH]sc3n(C3CC3)c12 (racemic) | 0.02 (≈ 0.0423 µM) | 54 | 0.25 (≈ 0.529 µM) | 0.25 (≈ 0.529 µM)
17 | COc1c(N2CC[C@@H](CNCCF)C2)c(F)cc2c(=O)c3c(=O)[nH]sc3n(C3CC3)c12 | 0.008 (≈ 0.0178 µM) | 18 | 0.13 (≈ 0.289 µM) | 0.03 (≈ 0.0666 µM)
18 | CNC[C@@H]1CCN(c2c(F)cc3c(=O)c4c(=O)[nH]sc4n(C4CC4)c3c2OC)C1 | 0.008 (≈ 0.0191 µM) | 28 | 0.5 (≈ 1.19 µM) | 0.06 (≈ 0.143 µM)
19 | CN[C@H](C)[C@@H]1CCN(c2c(F)cc3c(=O)c4c(=O)[nH]sc4n(C4CC4)c3c2OC)C1 | 0.02 (≈ 0.0462 µM) | 29 | 0.5 (≈ 1.16 µM) | 0.06 (≈ 0.139 µM)
20 | COc1c(N2CC[C@@H](C(C)NC3CC3)C2)c(F)cc2c(=O)c3c(=O)[nH]sc3n(C3CC3)c12 (mixture of isomers) | 0.004 | 25 | 0.06 | 0.06
21 | O=c1[nH]sc2c1c(=O)c1cc(F)c(N3CCNCC3)cc1n2C1CC1 | 0.06 (≈ 0.166 µM) | 7 | 4 (≈ 11.1 µM) | 0.004 (≈ 0.0111 µM)
22 | COc1c(N2CC[C@@H]([C@@H](C)NCCF)C2)c(F)cc2c(=O)c3c(=O)[nH]sc3n(C3CC3)c12 | 0.004 (≈ 0.00861 µM) | 74 | 0.25 (≈ 0.538 µM) | 0.06 (≈ 0.129 µM)
23 | CC[C@H](NC)[C@@H]1CCN(c2c(F)cc3c(=O)c4c(=O)[nH]sc4n(C4CC4)c3c2OC)C1 (mixture of isomers) | 0.008 | 29 | 0.5 | 0.06

Row | Compound | MIC (Staphylococcus aureus [1]) [µg/mL] | CC50 at 72 h [2] [µM] | MIC (Staphylococcus aureus [3]) [µg/mL] | MIC (Escherichia coli) [µg/mL]
24 | COc1c(N2CC[C@@H](C(C)NC3CCCC3)C2)c(F)cc2c(=O)c3c(=O)[nH]sc3n(C3CC3)c12 (mixture of isomers) | 0.06 | 42 | 4 | –
25 | COc1c(N2CC[C@H]([C@H](C)N)C2)c(F)cc2c(=O)c3c(=O)[nH]sc3n(C3CC3)c12 | 0.03 (≈ 0.0717 µM) | 15 | 1 (≈ 2.39 µM) | 0.06 (≈ 0.143 µM)
26 | COc1c(N2CC[C@@H](C3(N)CC3)C2)c(F)cc2c(=O)c3c(=O)[nH]sc3n(C3CC3)c12 | 0.001 (≈ 0.00232 µM) | 4 | 0.06 (≈ 0.139 µM) | 0.008 (≈ 0.0186 µM)
27 | CNC(C)(C)[C@@H]1CCN(c2c(F)cc3c(=O)c4c(=O)[nH]sc4n(C4CC4)c3c2OC)C1 | 0.008 (≈ 0.0179 µM) | 28 | 0.13 (≈ 0.291 µM) | 0.13 (≈ 0.291 µM)
28 | COc1c(N2CC[C@@H]([C@@H](C)N)C2)c(F)cc2c(=O)c3c(=O)[nH]sc3n(C3CC3)c12 | 0.02 (≈ 0.0478 µM) | 33 | 0.25 (≈ 0.597 µM) | 0.03 (≈ 0.0717 µM)
29 | COc1c(N2CC[C@@H](CNC3CC3)C2)c(F)cc2c(=O)c3c(=O)[nH]sc3n(C3CC3)c12 | 0.004 (≈ 0.009 µM) | 23 | 0.06 (≈ 0.135 µM) | 0.03 (≈ 0.0675 µM)
30 | COc1c(N2CCC(CNCC(C)C)C2)c(F)cc2c(=O)c3c(=O)[nH]sc3n(C3CC3)c12 (racemic) | 0.06 (≈ 0.13 µM) | 46 | 4 (≈ 8.68 µM) | 0.13 (≈ 0.282 µM)
31 | COc1c(N2CC[C@H]([C@@H](C)N)C2)c(F)cc2c(=O)c3c(=O)[nH]sc3n(C3CC3)c12 | 0.02 (≈ 0.0478 µM) | 51 | 1 (≈ 2.39 µM) | 0.06 (≈ 0.143 µM)
32 | COc1c(N2CC[C@@H](C(C)(C)NCCF)C2)c(F)cc2c(=O)c3c(=O)[nH]sc3n(C3CC3)c12 | 0.004 (≈ 0.00836 µM) | 19 | 0.06 (≈ 0.125 µM) | 0.06 (≈ 0.125 µM)
33 | COc1c(N2CC[C@@H](C(C)N)C2)c(F)cc2c(=O)c3c(=O)[nH]sc3n(C3CC3)c12 (mixture of isomers) | 0.004 | 9 | 0.06 | 0.02
34 | COc1c(N2CC[C@@H](C(C)(C)N(C)C)C2)c(F)cc2c(=O)c3c(=O)[nH]sc3n(C3CC3)c12 | 0.06 (≈ 0.13 µM) | 90 | 1 (≈ 2.17 µM) | 0.13 (≈ 0.282 µM)
35 | COc1c(N2CC[C@@H](C(C)NC(C)C)C2)c(F)cc2c(=O)c3c(=O)[nH]sc3n(C3CC3)c12 (mixture of isomers) | 0.02 | 51 | 0.5 | 0.5
36 | COc1c(N2CC[C@@H](CNC(C)C)C2)c(F)cc2c(=O)c3c(=O)[nH]sc3n(C3CC3)c12 | 0.02 (≈ 0.0448 µM) | 33 | 0.5 (≈ 1.12 µM) | 0.06 (≈ 0.134 µM)
37 | CCNC(C)[C@@H]1CCN(c2c(F)cc3c(=O)c4c(=O)[nH]sc4n(C4CC4)c3c2OC)C1 (mixture of isomers) | 0.008 | 40 | 0.25 | 0.06
38 | COc1c(N2CC[C@@H](C(C)(C)NCC(C)C)C2)c(F)cc2c(=O)c3c(=O)[nH]sc3n(C3CC3)c12 | 0.06 (≈ 0.123 µM) | 88 | 2 (≈ 4.09 µM) | 1 (≈ 2.05 µM)
39 | COc1c(N2CC[C@@H](C(N)c3nccs3)C2)c(F)cc2c(=O)c3c(=O)[nH]sc3n(C3CC3)c12 (mixture of isomers) | 0.004 | 5 | 0.06 | 0.13
40 | COc1c(N2CC[C@H](C(C)NC3CC3)C2)c(F)cc2c(=O)c3c(=O)[nH]sc3n(C3CC3)c12 (mixture of isomers) | 0.02 | 43 | 0.13 | 0.13
41 | CCN[C@@H](C)[C@@H]1CCN(c2c(F)cc3c(=O)c4c(=O)[nH]sc4n(C4CC4)c3c2OC)C1 | 0.004 (≈ 0.00896 µM) | 27 | 0.13 (≈ 0.291 µM) | 0.06 (≈ 0.134 µM)
42 | COc1c(N2CC[C@@H](C(N)c3ncco3)C2)c(F)cc2c(=O)c3c(=O)[nH]sc3n(C3CC3)c12 (mixture of isomers) | 0.004 | 5 | 0.25 | 0.06
43 | CCNC(C)(C)[C@@H]1CCN(c2c(F)cc3c(=O)c4c(=O)[nH]sc4n(C4CC4)c3c2OC)C1 | 0.02 (≈ 0.0434 µM) | 50 | 0.5 (≈ 1.09 µM) | 0.13 (≈ 0.282 µM)
44 | CC[C@@H](NC)[C@@H]1CCN(c2c(F)cc3c(=O)c4c(=O)[nH]sc4n(C4CC4)c3c2OC)C1 | 0.03 (≈ 0.0672 µM) | 58 | 2 (≈ 4.48 µM) | 0.13 (≈ 0.291 µM)
45 | COc1c(N2CC[C@H](C(C)(C)N)C2)c(F)cc2c(=O)c3c(=O)[nH]sc3n(C3CC3)c12 | 0.03 (≈ 0.0694 µM) | 61 | 2 (≈ 4.62 µM) | 0.13 (≈ 0.301 µM)
46 | CN[C@@H]1CCN(c2c(F)cc3c(=O)c4c(=O)[nH]sc4n(C4CC4)c3c2OC)C1 | 0.006 (≈ 0.0148 µM) | 42 | 4 (≈ 9.89 µM) | 0.06 (≈ 0.148 µM)
